# Test results: ChEMBL document CHEMBL2010791, “3-Phenyl-5-isothiazole carboxamides with potent mGluR1 antagonist activity” (Bioorg Med Chem Lett, 2012)
# Calls of active or inactive are those of the source. The calls are words filed in the database; no cut-off is given here.
# Tests used:
# [1] = biological target: Metabotropic glutamate receptor 5 (Homo sapiens, UniProt P41594); experiment: Antagonist activity at human mGluR5; type: functional
# [2] = biological target: Metabotropic glutamate receptor 1 (Homo sapiens, UniProt Q13255); experiment: Allosteric antagonist activity at human recombinant mGluR1 expressed in AV12 cells assessed as intracellular calcium concentration using Fluo-3 dye by FLIPR assay; type: functional, cell-based
# Procedure, shortened: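 Intracellular calcium read with Fluo-3 on a 96-channel FLIPR; peak fluorescence to glutamate at its EC90 with and without compound. Inhibition expressed as percent of assay window (EC90 glutamate response minus buffer); IC50 from 4-parameter logistic fit.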
# [3] = biological target: Metabotropic glutamate receptor 3 (Homo sapiens) (UniProt Q14832); experiment: Antagonist activity at mGluR3; type: functional
# Rattus norvegicus [4] = experiment: Analgesic activity in fasted Harlan Sprague-Dawley rat assessed as inhibition of formalin-induced paw-licking behaviour in late phase at 3 to 60 mg/kg, po administered 1 hr before formalin challenge measured after 11 to 40 mins; type: functional, organism-based
# Procedure, shortened: (§1)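 Fasted male Sprague Dawley rats dosed orally (1, 3, 10, 30, 60 mg/kg, n = 8 per group) 1 h before intraplantar injection of 50 µl 5% formalin into right hindpaw. Paw-licking events counted 0–5 min (early) and 11–40 min (late); compared with vehicle, p<0.05.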
# Rattus norvegicus [5] = experiment: Analgesic activity in po dosed fasted Harlan Sprague-Dawley rat assessed as inhibition of formalin-induced paw-licking behaviour in late phase administered 1 hr before formalin challenge measured after 11 to 40 mins; type: functional; procedure, shortened: as §1
# [6] = biological target: Metabotropic glutamate receptor 7 (Homo sapiens) (UniProt Q14831); experiment: Antagonist activity at mGluR7; type: functional
# [7] = biological target: Metabotropic glutamate receptor 8 (Homo sapiens) (UniProt O00222); experiment: Antagonist activity at mGluR8; type: functional
# [8] = biological target: Metabotropic glutamate receptor 4 (Homo sapiens) (UniProt Q14833); experiment: Antagonist activity at mGluR4; type: functional
# [9] = Volume of distribution in Sprague-Dawley rat at 3 mg/kg, iv and at 10 mg/kg, po; type: ADME, organism-based; details: in vivo
# Procedure, shortened: (§2)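 Sprague Dawley rats dosed 3 mg/kg IV (solution in 25 mmol/L phosphate buffer pH 3 with 5% solutol HS15 and 5% pharmasolve) and 10 mg/kg orally (suspension in 1% methylcellulose A400 plus 0.1% antifoam); plasma levels measured over 24 h to derive PK parameters.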
# [10] = Elimination half life in Sprague-Dawley rat at 3 mg/kg, iv; type: ADME, organism-based; set-up: dose 3 mg/kg, route intravenous; details: in vivo, read-out: beta t1/2 (converted); procedure, shortened: as §2
# [11] = Cmax in Sprague-Dawley rat at 10 mg/kg, po; type: ADME, organism-based; set-up: dose 10 mg/kg, route oral; details: in vivo; procedure, shortened: as §2
# [12] = Clearance in Sprague-Dawley rat at 3 mg/kg, iv and at 10 mg/kg, po; type: ADME, organism-based; details: in vivo; procedure, shortened: as §2
# [13] = Ratio of drug level in brain to plasma in Sprague-Dawley rat; type: ADME; details: read-out: BPR
# Procedure, shortened: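 Rats dosed as in the plasma PK study; brain concentration profiles measured alongside plasma and the brain/plasma ratio taken.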
# Rattus norvegicus [14] = experiment: Ex vivo receptor occupancy of mGluR1 in po dosed fasted Sprague-Dawley rat assessed as ratio of drug level in cerebellum to frontal cortex after 20 mins; type: functional
# Procedure, shortened: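 Fasted Sprague Dawley rats dosed orally (0.3–60 mg/kg; vehicle 1% methyl cellulose), then 1 h later given a 30 µg/kg IV bolus of a competing mGluR1 antagonist tracer. Killed 20 min later; cerebellum and frontal cortex levels measured by mass spectrometry. Occupancy by ratio method (cerebellum normalized to cortex), n = 4 per dose (n = 3 at 10 mg/kg).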
# [15] = biological target: Metabotropic glutamate receptor 1 (Rattus norvegicus, UniProt P23385); experiment: Antagonist activity at rat mGluR1; type: functional
# [16] = AUC (0 to 24 hrs) in Sprague-Dawley rat at 10 mg/kg, po; type: ADME, organism-based; set-up: time < 24 hr, dose 10 mg/kg, route oral; details: plasma; procedure, shortened: as §2
# Rattus norvegicus [17] = experiment: Toxicity in fasted Sprague-Dawley rat assessed as deffects in motor impairment at 60 mg/kg, po measured up to 4 hrs by rotorod test; type: organism-based; set-up: dose 60 mg/kg, route oral; details: in vivo
# Procedure, shortened: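 Fasted male Sprague Dawley rats given 60 mg/kg orally or vehicle (n = 8 per group); time on rotorod recorded at 1, 2, 3 and 4 h post-dose after training to 40 s baseline.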
# [18] = Oral bioavailability in Sprague-Dawley rat at 10 mg/kg; type: ADME, organism-based; details: in vivo; procedure, shortened: as §2
# [19] = Elimination half life in Sprague-Dawley rat at 10 mg/kg, po; type: ADME, organism-based; set-up: dose 10 mg/kg, route oral; details: in vivo, read-out: beta t1/2 (converted); procedure, shortened: as §2
# [20] = Tmax in Sprague-Dawley rat at 10 mg/kg, po; type: ADME, organism-based; set-up: dose 10 mg/kg, route oral; details: in vivo; procedure, shortened: as §2
# Chain of Metabotropic glutamate receptor 1 (Homo sapiens, UniProt Q13255) (Q13255 whole entry): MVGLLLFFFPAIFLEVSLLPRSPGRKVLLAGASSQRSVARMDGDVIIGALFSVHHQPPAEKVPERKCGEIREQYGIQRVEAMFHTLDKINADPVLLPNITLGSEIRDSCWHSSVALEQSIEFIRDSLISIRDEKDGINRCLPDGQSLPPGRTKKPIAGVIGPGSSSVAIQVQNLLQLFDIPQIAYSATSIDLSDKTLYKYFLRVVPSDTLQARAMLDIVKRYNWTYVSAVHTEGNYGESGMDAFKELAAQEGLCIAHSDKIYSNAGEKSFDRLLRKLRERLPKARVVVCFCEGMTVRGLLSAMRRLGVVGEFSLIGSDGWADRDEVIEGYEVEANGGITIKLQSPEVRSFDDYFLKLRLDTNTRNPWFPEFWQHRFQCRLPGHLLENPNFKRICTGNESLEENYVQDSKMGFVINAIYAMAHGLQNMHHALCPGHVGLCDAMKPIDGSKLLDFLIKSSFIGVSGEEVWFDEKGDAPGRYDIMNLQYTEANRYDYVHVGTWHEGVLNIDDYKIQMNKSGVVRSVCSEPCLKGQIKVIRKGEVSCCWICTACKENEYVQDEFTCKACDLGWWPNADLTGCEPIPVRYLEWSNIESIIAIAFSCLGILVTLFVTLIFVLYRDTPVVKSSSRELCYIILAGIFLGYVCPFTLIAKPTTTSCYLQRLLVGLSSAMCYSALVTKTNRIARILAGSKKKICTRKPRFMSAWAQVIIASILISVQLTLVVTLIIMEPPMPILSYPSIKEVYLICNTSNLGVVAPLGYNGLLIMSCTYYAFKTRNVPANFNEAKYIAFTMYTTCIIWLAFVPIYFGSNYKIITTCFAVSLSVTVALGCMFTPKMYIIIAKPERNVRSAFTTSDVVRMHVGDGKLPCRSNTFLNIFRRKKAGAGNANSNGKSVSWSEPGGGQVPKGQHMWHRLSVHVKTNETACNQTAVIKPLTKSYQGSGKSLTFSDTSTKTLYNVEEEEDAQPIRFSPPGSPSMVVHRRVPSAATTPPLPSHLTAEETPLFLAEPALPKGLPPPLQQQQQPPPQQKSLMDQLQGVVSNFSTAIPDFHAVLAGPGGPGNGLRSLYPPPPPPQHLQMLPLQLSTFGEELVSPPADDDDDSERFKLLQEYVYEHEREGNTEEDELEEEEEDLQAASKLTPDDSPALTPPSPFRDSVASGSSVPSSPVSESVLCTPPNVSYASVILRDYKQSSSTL
# Chain of Metabotropic glutamate receptor 5 (P41594 whole entry): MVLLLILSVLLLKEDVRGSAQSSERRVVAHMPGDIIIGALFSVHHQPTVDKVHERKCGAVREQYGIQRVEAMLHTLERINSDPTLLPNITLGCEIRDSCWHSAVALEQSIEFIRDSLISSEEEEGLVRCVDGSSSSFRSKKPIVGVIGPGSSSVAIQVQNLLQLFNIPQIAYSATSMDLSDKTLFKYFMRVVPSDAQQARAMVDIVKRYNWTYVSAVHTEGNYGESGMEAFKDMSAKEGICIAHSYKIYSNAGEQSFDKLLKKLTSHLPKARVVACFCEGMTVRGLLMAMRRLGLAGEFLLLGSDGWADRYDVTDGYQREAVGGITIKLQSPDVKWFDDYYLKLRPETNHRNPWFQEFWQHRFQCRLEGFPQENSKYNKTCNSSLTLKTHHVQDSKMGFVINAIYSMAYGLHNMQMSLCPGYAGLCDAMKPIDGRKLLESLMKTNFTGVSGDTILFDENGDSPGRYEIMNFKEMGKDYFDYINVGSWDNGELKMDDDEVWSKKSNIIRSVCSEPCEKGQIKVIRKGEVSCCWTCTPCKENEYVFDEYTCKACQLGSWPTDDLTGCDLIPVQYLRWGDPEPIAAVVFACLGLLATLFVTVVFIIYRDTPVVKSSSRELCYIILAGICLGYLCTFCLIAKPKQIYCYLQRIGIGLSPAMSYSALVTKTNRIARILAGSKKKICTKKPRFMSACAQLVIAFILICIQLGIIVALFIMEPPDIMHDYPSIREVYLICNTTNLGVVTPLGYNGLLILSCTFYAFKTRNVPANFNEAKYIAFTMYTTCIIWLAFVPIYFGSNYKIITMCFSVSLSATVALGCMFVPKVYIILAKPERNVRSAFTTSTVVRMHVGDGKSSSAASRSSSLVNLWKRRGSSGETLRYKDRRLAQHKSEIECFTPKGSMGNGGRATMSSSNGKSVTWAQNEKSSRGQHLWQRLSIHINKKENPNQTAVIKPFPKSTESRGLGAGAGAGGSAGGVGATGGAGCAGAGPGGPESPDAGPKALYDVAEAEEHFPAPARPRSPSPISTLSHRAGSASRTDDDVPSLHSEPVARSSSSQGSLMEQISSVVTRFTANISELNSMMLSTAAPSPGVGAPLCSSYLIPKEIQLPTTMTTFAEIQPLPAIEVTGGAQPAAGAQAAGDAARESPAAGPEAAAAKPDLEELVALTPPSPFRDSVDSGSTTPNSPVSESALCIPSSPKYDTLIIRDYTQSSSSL
# Chain of Metabotropic glutamate receptor 3 (Homo sapiens) (Q14832 23-879 limits assumed): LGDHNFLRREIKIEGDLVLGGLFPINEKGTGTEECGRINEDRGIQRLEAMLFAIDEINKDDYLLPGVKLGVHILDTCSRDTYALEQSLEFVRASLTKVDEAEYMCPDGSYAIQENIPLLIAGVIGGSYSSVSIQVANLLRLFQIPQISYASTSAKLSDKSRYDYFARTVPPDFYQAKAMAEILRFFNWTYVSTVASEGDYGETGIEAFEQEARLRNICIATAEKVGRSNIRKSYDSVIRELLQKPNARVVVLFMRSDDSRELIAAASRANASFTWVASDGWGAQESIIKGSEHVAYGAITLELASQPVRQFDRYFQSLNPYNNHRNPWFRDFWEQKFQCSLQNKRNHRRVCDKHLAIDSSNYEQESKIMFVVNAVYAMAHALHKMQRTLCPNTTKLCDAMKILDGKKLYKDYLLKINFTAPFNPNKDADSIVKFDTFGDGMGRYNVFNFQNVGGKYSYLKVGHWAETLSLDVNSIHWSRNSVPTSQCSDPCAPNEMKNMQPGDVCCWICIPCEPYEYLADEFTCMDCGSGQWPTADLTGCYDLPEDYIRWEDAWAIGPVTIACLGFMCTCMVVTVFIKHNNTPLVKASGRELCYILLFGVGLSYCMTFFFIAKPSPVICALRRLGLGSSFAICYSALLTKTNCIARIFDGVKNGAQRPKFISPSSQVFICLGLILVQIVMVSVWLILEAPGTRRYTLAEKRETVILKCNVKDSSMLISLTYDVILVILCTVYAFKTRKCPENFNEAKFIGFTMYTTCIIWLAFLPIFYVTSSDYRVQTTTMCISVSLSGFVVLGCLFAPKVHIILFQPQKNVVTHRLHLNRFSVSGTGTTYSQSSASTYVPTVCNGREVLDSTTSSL
# Chain of Metabotropic glutamate receptor 1 (Rattus norvegicus, UniProt P23385) (P23385 whole entry): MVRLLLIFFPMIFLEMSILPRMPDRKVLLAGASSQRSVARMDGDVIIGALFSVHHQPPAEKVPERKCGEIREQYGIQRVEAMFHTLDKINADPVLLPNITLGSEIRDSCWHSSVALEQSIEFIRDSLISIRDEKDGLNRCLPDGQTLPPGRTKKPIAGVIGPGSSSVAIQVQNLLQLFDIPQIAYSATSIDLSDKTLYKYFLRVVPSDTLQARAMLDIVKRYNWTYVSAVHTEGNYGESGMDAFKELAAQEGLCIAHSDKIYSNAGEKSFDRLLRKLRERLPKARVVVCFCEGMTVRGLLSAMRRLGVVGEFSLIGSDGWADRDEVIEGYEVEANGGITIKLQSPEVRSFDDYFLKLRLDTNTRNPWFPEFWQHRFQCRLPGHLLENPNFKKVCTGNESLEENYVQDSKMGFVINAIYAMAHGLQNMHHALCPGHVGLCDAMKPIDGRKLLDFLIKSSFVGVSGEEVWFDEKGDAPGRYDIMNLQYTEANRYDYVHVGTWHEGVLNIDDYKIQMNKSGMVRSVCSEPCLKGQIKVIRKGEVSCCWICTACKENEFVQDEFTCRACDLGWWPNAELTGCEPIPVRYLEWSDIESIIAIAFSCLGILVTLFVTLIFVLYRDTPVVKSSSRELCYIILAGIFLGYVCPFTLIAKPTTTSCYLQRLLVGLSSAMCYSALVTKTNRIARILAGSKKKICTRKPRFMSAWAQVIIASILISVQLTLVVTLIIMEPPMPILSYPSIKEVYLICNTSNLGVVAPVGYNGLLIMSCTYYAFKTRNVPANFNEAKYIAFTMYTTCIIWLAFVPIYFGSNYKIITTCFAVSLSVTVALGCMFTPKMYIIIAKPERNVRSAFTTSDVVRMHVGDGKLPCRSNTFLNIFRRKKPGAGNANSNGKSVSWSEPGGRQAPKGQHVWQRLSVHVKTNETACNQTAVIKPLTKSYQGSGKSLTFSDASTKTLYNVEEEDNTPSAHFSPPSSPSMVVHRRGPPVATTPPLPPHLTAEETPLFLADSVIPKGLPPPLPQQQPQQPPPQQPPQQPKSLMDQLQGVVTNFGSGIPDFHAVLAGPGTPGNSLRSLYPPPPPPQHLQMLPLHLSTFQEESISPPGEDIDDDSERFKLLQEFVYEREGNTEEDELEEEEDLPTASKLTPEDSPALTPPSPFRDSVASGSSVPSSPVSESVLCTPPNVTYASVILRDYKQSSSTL
Structure (SMILES),IC50 [1] [nM],IC50 [2] [nM],also measured
Cc1c(-c2ccc(Cl)c(Cl)c2)nsc1NC(=O)[C@@H]1C[C@H]1C,6650,39,–
Cc1c(-c2ccc(F)cc2)nsc1NC(=O)[C@@H]1C[C@H]1C,> 12500,100,–
Cc1c(-c2ccccc2)nsc1NC(=O)[C@@H]1C[C@H]1C,> 12500,65,–
Cc1c(-c2ccc(Br)cc2)nsc1NC(=O)[C@@H]1C[C@H]1C,730,7,–
Cc1c(-c2ccc(Cl)cc2)nsc1NC(=O)[C@@H]1C[C@H]1C,1220,9,–
COc1ccc(-c2nsc(NC(=O)[C@@H]3C[C@H]3C)c2C)cc1F,159,7,–
COc1ccc(-c2nsc(NC(=O)[C@@H]3C[C@H]3C)c2C)cc1 (racemic),–,32,–
CCOc1ccc(-c2nsc(NC(=O)[C@@H]3C[C@H]3C)c2C)cc1,19,92,–
Cc1c(-c2ccc(C(C)(F)F)cc2)nsc1NC(=O)[C@@H]1C[C@H]1C,> 12500,67,–
Cc1c(-c2ccc(O)cc2)nsc1NC(=O)[C@@H]1C[C@H]1C,> 12500,138,–
COc1ccc(-c2nsc(NC(=O)[C@H]3C[C@@H]3C)c2C)cc1,–,110,–
COc1ccc(-c2nsc(NC(=O)[C@@H]3C[C@H]3C)c2C)cc1 [listing 1 of 2 here],–,–,Activity [3]: inactive; Activity (Rattus norvegicus [4]): Active; Activity (Rattus norvegicus [5]): Dose-dependent effect; Activity [6]: inactive; Activity [7]: inactive; Activity [8]: inactive
COc1ccc(-c2nsc(NC(=O)[C@@H]3C[C@H]3C)c2C)cc1 [listing 2 of 2 here],158,9,Vd [9]: 1.27 L/kg; half-life [10]: 0.41 h; Cmax [11]: 1050 ng/mL; ED50 (Rattus norvegicus [5]): 7 mg/kg; clearance [12]: 35.9 mL/min/kg; Kp [13]: 0.2; ED50 (Rattus norvegicus [14]): 3.7 mg/kg; IC50 [15]: 0.9 nM; AUC(0-t) at 24 h [16]: 3240 ng·h/mL; Activity (Rattus norvegicus [17]): Non-toxic; bioavailability [18]: 55.5%; half-life [19]: 1.24 h; Tmax [20]: 1 h
